Source: the EternaBench riboswitch data

Test system: MS2 coat protein
Experiment: apparent Kd, MS2 coat protein; higher = weaker binding; RNA-MaP array; FMN 200 µM where present
In short: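 On Illumina sequencing-chip clusters, designs were transcribed by stalled E. coli RNA polymerase and titrated with SNAP-549-labelled MS2 coat protein (0.7 or 1.5 nM, doubling to 3 µM), without and then with constant ligand, in 100 mM Tris-HCl pH 7.5, 80 mM KCl, 4 mM MgCl2, BSA, DTT, yeast tRNA and Tween-20. Apparent Kd is the median of filtered per-cluster curve fits to green signal normalised to red-channel RNA signal and control-cluster median Fmax.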

[1] = designed as: OFF switch for flavin mononucleotide, no ligand
[2] = ligand present: flavin mononucleotide, designed as: OFF switch for flavin mononucleotide
[3] = designed as: ON switch for flavin mononucleotide, no ligand
[4] = ligand present: flavin mononucleotide, designed as: ON switch for flavin mononucleotide

| Sequence | apparent Kd [1] [nM] | apparent Kd [2] [nM] | apparent Kd [3] [nM] | apparent Kd [4] [nM] |
| --- | --- | --- | --- | --- |
| AGUUCUUGUGAAGGAUAUACGGCGGGUCGCGCAGUAGAAGGUCACAUGAGGAUCACCCAUGUCGACAUUGUGCAGUAUCGACAA | 82.9 | 465 |  |  |
| ACAUACAUUCGAGGAUAUCGGUGAACAAAUUAACGAGAAGGCGAUAUAAGUUUUAAUCUUAUGAACAUGAGGAUCACCCAUGUA |  |  | 26.4 | 24.3 |
| CCUCCCAAGUAAGGAUAUCGGCCAUAGUUAACUCGAGAAGGUACAUGAGGAUCACCCAUGUCGUCCCUACAGACUCCUCCCUCC | 9.19 | 9.15 |  |  |
| UUGCCUCAGAACAUGAGGAUCACCCAUGUGCUGCGGGCAUCGUAGGAUAUGAUGGUAUGAUACCAUCAGAAGGAUGAUGGUACC |  |  | 6.18 | 5.77 |
| GGAUGACAAAGUCAUCCCGCUUUGACAUGAGGAUCACCCAUGUAGGAUAUAUUAAUCAAAGAUUAAUAGAAGGACAUGUUUCUG | 72.4 | 174 |  |  |
| AAUUCGUCAGGAUAUGCAUGUAAUUGUUACAUUUCGCCGUUGCAGAAGGGACAUGAGGAUCACCCAUGUAAGUC | 32.8 | 34.9 |  |  |
| AAUAAUAAGGAGGAUAUCGUAUCGGAAACGAUACGAGAAGGUCUAACAUGAGGAUCACCCAUGUUCCUCAAUAA | 40.8 | 54.6 |  |  |
| AGAAACUACGAGAAGGACAUGAGGAUCACCCAUGUUUCCACUUAGUGGUAUGUAGGAUAUCGUAGUUUCAGGAUCGUGAGAUCA | 5.81 | 6.39 |  |  |
| GCCGAUUAAGUGAGGAUAUACCUAUGGAUACAUAGGUAGAAGGCACAUGAGGAUCACCCAUGUUCCUUAACGGC | 11.2 | 30 |  |  |
| GCUCCGCACUAGAAGGGUGACAUGAGGAUCACCCAUGUGCACUUCCGCUCUUAGCGGAAAGUGCCACAGGAUAUAGUGUGGAGU |  |  | 31.8 | 113 |
| CCAAGCUGUGUGAGGAUAUGCUGAACCUUGGUUCAGCAGAAGGCACAUGAGGAUCACCCAUGUGAAAAGCUUGG | 16.2 | 56 |  |  |
| UUACCUUAUGAGAAGGCGAUCAUGAAACAUGAUCGAGGAUAUCAUGUAAACAUGAGGAUCACCCAUGUAUGGGUAUUAUGGUAG |  |  | 133 | 32.5 |
| AAUAAACUCACAGGAUAUAGCAUAGGUCGCGUGAACUUACAGACGACUAUGCUAGAAGGGUGACCACAUGAGGAUCACCCAUGU |  |  | 880 | 186 |
| CGAUAACAUAGUUAUCCGUAACGGACAUGAGGAUCACCCAUGUAGGAUAUGUUACUCAACGAGUAACAGAAGGACAUGAGUCCU | 11.8 | 54 |  |  |
| UGUUAUUAGACAGGAUAUUGAAUGUUAAGUAUUAACAUGAGGAUCACCCAUGUAUUUCAUUCGUACAAGAAGGGUCAUGUUCCU |  |  | 166 | 202 |
| AAAAGCUCAGGAUAUACGGUCUGUUGUUGAAAAAGUAAAAAACAUGAGGAUCACCCAUGUAGAAGGGAGCGAAA | 67.3 | 159 |  |  |
| CAUUAAUUCAUUAUAGUAAUUAUACAGGAUAUGUUACAUGAGGAUCACCCAUGUAUUCAUGGUAAACAGAAGGGUAAUACUAGA | 12.3 | 22.4 |  |  |
| CGCAACAUACAGAAGGAGUAAAUUAGAAGUGUACUAGGAUAUGUUUACAUGAGGAUCACCCAUGUCGAUUGGGUUUUAGUUGCG | 489 | 251 |  |  |
| UCAUACAUGACAUGACAUGACAUGAGGAUCACCCAUGUUUACAAGGAUAUGUACAUGAAACAUGUACAGAAGGUGUAUUGGACU | 42.4 | 150 |  |  |
| CAGUACUGAGGAUAUACAUGAGGAUCACCCAUGUGUUCCAGCUAGGAGACUAGCAAAAGUAGAAGGCAGUACUG | 27 | 345 |  |  |
| CGUGUUAACGAAGGAUAUGGAUACAUGAGGAUCACCCAUGUAUAUUUUGUGAUCUUGUUUAAGAUCCAGAAGGUCGUAUACACG | 33.8 | 84.7 |  |  |

| Sequence | apparent Kd [1] [nM] | apparent Kd [2] [nM] | apparent Kd [3] [nM] | apparent Kd [4] [nM] |
| --- | --- | --- | --- | --- |
| AGAAACUACGAGAAGGACAUGAGAACCUUCAAUUACAUGAGGAUCACCCAUGUAGGAUAUCGUAGUUUCAGGAUCGUGAGAUCA | 12.7 | 86 |  |  |
| AAUUCAAACAGAGGAUAUUGUUUAUCUCUAUUGCAAGAAGGCUGAUCUUACUACCCACUUAUGAAACAUGAGGAUCACCCAUGU |  |  | 34.6 | 30.1 |
| GCACGGAGUGUAGGAUAUUAGUGCGAUUAGCACUGAGAAGGACAUGAGGAUCACCCAUGUUCCUCAAUAACAUACCUUCCGUGC | 13.8 | 10.6 |  |  |
| UUAGUCAUGUGACGUGUUGACAUUCCAGAAGGGCCACAUGAGGAUCACCCAUGUCGAAGAAACAGGCAGGAUAUGGACCAAUGG |  |  | 43 | 11.2 |
| UGCAUCAAUGAAGGAUAUCUAUGUCCAACAUGAGGAUCACCCAUGUUGAGGAUUACCUAUGUGUAGGAGAAGGUCAAUAUAACU |  |  | 6.67 | 6.12 |
| GAGGCGCUAGCAGGAUAUGUACAUGAGGAUCACCCAUGUAAAUCUUUUUCUGGUGAAGCGCAAGUAUAGAAGGGCUAACGCUGG | 9.07 | 18.8 |  |  |
| CACGAUGAUGUAGGAUAUAUACUGGAAUACAGUAUAGAAGGACAUGAGGAUCACCCAUGUUAAGUGCCUCCAAGUAACAUCGUG | 17.2 | 25.4 |  |  |
| CAUAACGGCUGAGGAUAUUGAAUGUGCGUGGACAUGAGGAUCACCCAUGUUCAAGAAGGCAGCAAUUUACUUGGAUCUAUCCGC | 66.2 | 217 |  |  |
| AUACUCAUGUAAGGAUAUGCAGCCGAAACGGCUGCAGAAGGUACUAUAAUACAUGAGGAUCACCCAUGUCGAAAUAAAAUAGUU |  |  | 201 | 47.9 |
| UGUUGUAUUACAGGAUAUCUAUGAUUUUUAUUUAGAGAAGGGUAUUCACAUGAGGAUCACCCAUGUAUAUACGAGGAAGUUGUG |  |  | 46.1 | 51.7 |
| UUUUGGCGGGCAGGAUAUACUAAGACAUGAGGAUCACCCAUGUACUUGCAAGAUGUCCGUGUCGAGUAGAAGGGCCAAGCUAUA | 4.97 | 7.8 |  |  |
| GUGGCUUAUGAGAAGGCGAUCAUGAAACAUGAUCGAGGAUAUCAUGUAAACAUGAGGAUCACCCAUGUAUGGGUAUUAUGCUAC |  |  | 291 | 53.9 |
| GAAUUAUUACAGAAGGUGUUUUACAUGAGGAUCACCCAUGUUUUAUUGUUUAAAUUUGAUAUUUACAAGGAUAUGUACUAAUCU |  |  | 32.1 | 24.3 |
| UGGAUGGUAUGAGGAUAUGCGCGCGAAACGCGCGCAGAAGGCGUGUCAAUAGACAUGAGGAUCACCCAUGUACUAUCCAUCCAA |  |  | 85.2 | 9.82 |
| UACAGCUCGACAGGAUAUACAUCACUGCUUCGGCAGUGUAUCUUAAUAACAUGAGGAUCACCCAUGUAGAAGGGUCGAGCUGUA | 18.1 | 32.8 |  |  |
| UUUUGACAUGAGGAUCACCCAUGUCAGGAUAUAGUAGGACAAAUAAAUAAAAGUUCUACUAGAAGGGAUAUGGA | 23.2 | 37.5 |  |  |
| AUCAGCUCGUCAGGAUAUACGUCACUGCGUCAGCAGUGUAAUAAAAUAACAUGAGGAUCACCCAUGUAGAAGGGACGAGCUGAU | 6.36 | 6.75 |  |  |
| AUGUUAUAUGAAGGAUAUACUUAACAUGAGGAUCACCCAUGUGGUGUUGUGAGUGAGUGAGUUUAGUAGAAGGUCAAUUCUUUU | 256 | 263 |  |  |
| CAUAACUUUGAUCUCUCCUACAUGAGGAUCACCCAUGUUGAGAGAAGGAGGCGGCGGAGUGCCGCCUAGGAUAUCUGAAGGGUC | 6.06 | 7.35 |  |  |
| GGAUGACAAAGUCAUCCAAAUCGAACAUGAGGAUCACCCAUGUAGGAUAUGCUACUGAAACAGUAGCAGAAGGACAUGUGCUUU | 35.3 | 187 |  |  |
